{"data": "Results collected from several papers", "target": "Mitogen-activated protein kinase 15 (MAPK15, Homo sapiens, UniProt Q8TD08)", "Residues used in one study (Q8TD08 1-544)": "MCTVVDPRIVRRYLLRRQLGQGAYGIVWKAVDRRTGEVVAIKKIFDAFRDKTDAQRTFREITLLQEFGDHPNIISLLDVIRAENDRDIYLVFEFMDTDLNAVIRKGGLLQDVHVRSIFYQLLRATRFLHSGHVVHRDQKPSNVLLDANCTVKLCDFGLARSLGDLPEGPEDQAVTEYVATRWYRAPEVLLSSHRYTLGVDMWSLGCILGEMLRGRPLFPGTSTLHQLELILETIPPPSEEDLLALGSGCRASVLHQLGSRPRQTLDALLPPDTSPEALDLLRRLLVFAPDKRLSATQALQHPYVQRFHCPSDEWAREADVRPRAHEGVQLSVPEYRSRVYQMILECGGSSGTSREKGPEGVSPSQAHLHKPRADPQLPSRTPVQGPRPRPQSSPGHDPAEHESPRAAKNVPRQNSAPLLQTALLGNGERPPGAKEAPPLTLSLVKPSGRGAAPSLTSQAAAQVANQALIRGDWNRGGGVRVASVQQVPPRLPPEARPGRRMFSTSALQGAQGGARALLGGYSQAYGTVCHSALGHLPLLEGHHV", "note": "Lines come from different studies, so protocols differ."}
{"SMILES": "O=C(c1ccc(Nc2ncc(Cl)c(-c3ccc(Cl)s3)n2)cc1)N1CCC(N2CCCC2)CC1", "test": "binding, competition with immobilised ligand", "setting": "1 µM", "remaining binding [%]": 3.8}
{"SMILES": "COc1cnc(Nc2cccc(S(N)(=O)=O)c2)nc1N1CCN(c2ccccc2)C(=O)C1", "test": "binding, competition with immobilised ligand", "setting": "1 µM", "remaining binding [%]": 100}
{"SMILES": "O=C(c1ccc(Nc2nccc(-c3cc4ccccc4s3)n2)cc1)N1CCC(N2CCCC2)CC1", "test": "binding, competition with immobilised ligand", "setting": "1 µM", "remaining binding [%]": 49}
{"SMILES": "CC1=C(C#N)C(c2ccc3c(c2)c(NC(=O)c2ccccc2C)nn3C)C(C#N)=C(C)N1", "test": "cell-free assay, competition with immobilised ligand", "setting": "1 µM", "remaining binding [%]": 89}
{"SMILES": "CN(C)c1nccc(-c2cnc3ncccn23)n1", "test": "binding", "setting": "1 µM", "remaining binding [%]": 50}
{"SMILES": "CO[C@@H](C)c1c(Nc2ccc([C@H](N(C)C(=O)C3CCS(=O)(=O)CC3)C(F)(F)F)cc2)cnc2cc(Cl)nn12", "test": "cell-free assay, competition with immobilised ligand", "setting": "1 µM", "remaining binding [%]": 87}
{"SMILES": "C[C@@H]1CCN(c2nccc(-c3cnn4ncccc34)n2)C1", "test": "binding", "setting": "1 µM", "remaining binding [%]": 49}
{"SMILES": "CNC(=O)[C@@H]1CC[C@@H](n2c(-c3ccc4cnccc4c3)nc3ccc(C(=O)NCc4cccc(C(N)=O)c4)cc32)C1", "test": "binding, competition with immobilised ligand", "setting": "1 µM", "remaining binding [%]": 95}
{"SMILES": "COc1ccnn2ncc(-c3ccnc(N(C)C)n3)c12", "test": "binding", "setting": "1 µM", "remaining binding [%]": 91}
{"SMILES": "O=C(NCCCN1CCOCC1)c1ccc(Nc2nccc(-c3cc4ccccc4s3)n2)cc1", "test": "binding, competition with immobilised ligand", "setting": "1 µM", "remaining binding [%]": 10}
{"SMILES": "Nc1ncc2c(n1)-c1c([nH]c3ccc(C#CC4CC4)cc13)CCCC2", "test": "binding, competition with immobilised ligand", "setting": "1 µM", "remaining binding [%]": 100}
{"SMILES": "CN([C@@H]1CCc2c(CC(=O)O)c3ccccc3n2C1)S(=O)(=O)c1ccc(F)cc1", "test": "cell-free assay, competition with immobilised ligand", "setting": "1 µM", "remaining binding [%]": 100}
{"SMILES": "c1cncc(-c2cccc(Nc3nccc(NC4CCCCC4)n3)c2)c1", "test": "binding, competition with immobilised ligand", "setting": "10 µM", "remaining binding [%]": 62}
{"SMILES": "O=S(=O)(NC1CCC(c2cc(F)ccc2F)(S(=O)(=O)c2ccc(Cl)cc2)CC1)C(F)(F)F (stereo not shown)", "test": "cell-free assay, competition with immobilised ligand", "setting": "1 µM", "remaining binding [%]": 94}
{"SMILES": "N[C@H]1CCN(c2nccc(-c3cnn4ncccc34)n2)C1", "test": "binding", "setting": "1 µM", "remaining binding [%]": 93}
{"SMILES": "O=C(NCC1CCOCC1)c1n[nH]cc1NC(=O)c1c(F)cccc1F", "test": "binding, competition with immobilised ligand", "setting": "1 µM", "remaining binding [%]": 79}
{"SMILES": "CN(c1nccc(-c2cnn3ncccc23)n1)C1CC1", "test": "binding", "setting": "1 µM", "remaining binding [%]": 85}
{"SMILES": "Cc1noc([C@H]2C[C@@H](c3ccc(C(F)(F)F)cc3)CN(C(=O)N3CCS(=O)(=O)C3)C2)n1", "test": "cell-free assay, competition with immobilised ligand", "setting": "1 µM", "remaining binding [%]": 100}
{"SMILES": "CN(CCCC(F)(F)F)c1nccc(-c2cnn3ncccc23)n1", "test": "binding", "setting": "1 µM", "remaining binding [%]": 100}
{"SMILES": "CSc1cccnc1N1CCN(Cc2nc3ccccc3[nH]2)CC1", "test": "cell-free assay, competition with immobilised ligand", "setting": "1 µM", "remaining binding [%]": 82}
{"SMILES": "CC1CCCN1c1nccc(-c2cnn3ncccc23)n1 (stereo not shown)", "test": "binding", "setting": "1 µM", "remaining binding [%]": 100}
{"SMILES": "FC(F)(F)Oc1cccc(-c2cnc3ccc(-c4ccncc4)nn23)c1", "test": "cell-free assay, competition with immobilised ligand", "setting": "5 µM", "remaining binding [%]": 48}
